From ChEMBL document CHEMBL5678802, “Small-molecule p21-activated kinase inhibitor PF-3758309 is a potent inhibitor of oncogenic signaling and tumor growth” (Proc Natl Acad Sci U S A, 2010)
The source made the active and inactive calls. The calls are words filed in the database; no cut-off is given here.

Key:
SW-403 = assay: Antiproliferative activity against human SW403 cells assessed as inhibition of cell proliferation incubated for 3 days by CellTiter-Glo Luminescent Cell Viability Assay; type: functional, cell-based; conditions: SW-403, 72 h
How it was run: (§1)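 Cells of each line were plated in 384-well plates on day 1 and exposed to compound from day 2 for 3 days. On day 5 all medium was aspirated. Viable cell number was read by CellTiter-Glo luminescence, which quantifies cellular ATP.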

NCI-H716 = assay: Antiproliferative activity against human NCI-H716 cells assessed as inhibition of cell proliferation incubated for 3 days by CellTiter-Glo Luminescent Cell Viability Assay; type: functional, cell-based; conditions: NCI-H716, 72 h; how it was run: as §1
NCI-H520 = assay: Antiproliferative activity against human NCI-H520 cells assessed as inhibition of cell proliferation incubated for 3 days by CellTiter-Glo Luminescent Cell Viability Assay; type: functional, cell-based; conditions: NCI-H520, 72 h; how it was run: as §1
Panc 04.03 = assay: Antiproliferative activity against human Panc 04.03 cells assessed as inhibition of cell proliferation incubated for 3 days by CellTiter-Glo Luminescent Cell Viability Assay; type: functional, cell-based; conditions: Panc 04.03, 72 h; how it was run: as §1
NCI-H1299 = assay: Inhibition of anchorage independent cell growth in human NCI-H1299 cells incubated for 6 days by Alamar blue reagent based fluorescence plate reader analysis; type: functional; conditions: NCI-H1299, 144 h
NCI-H1666 = assay: Inhibition of anchorage independent cell growth in human NCI-H1666 cells incubated for 6 days by Alamar blue reagent based fluorescence plate reader analysis; type: functional; conditions: NCI-H1666, 144 h
HCC1954 = assay: Antiproliferative activity against human HCC1954 cells assessed as inhibition of cell proliferation incubated for 3 days by CellTiter-Glo Luminescent Cell Viability Assay; type: functional, cell-based; conditions: HCC1954, 72 h
How it was run: (§2)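 Cancer cell lines seeded in 384-well plates on day 1; compound added on day 2 and left for 3 days. On day 5 all medium was aspirated, and viable cells were quantified by CellTiter-Glo luminescence, which measures cellular ATP. Dose-dependent effects on proliferation were determined.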

HCC38 = assay: Antiproliferative activity against human HCC38 cells assessed as inhibition of cell proliferation incubated for 3 days by CellTiter-Glo Luminescent Cell Viability Assay; type: functional, cell-based; conditions: HCC38, 72 h; how it was run: as §2
MDA-MB-415 = assay: Antiproliferative activity against human MDA-MB-415 cells assessed as inhibition of cell proliferation incubated for 3 days by CellTiter-Glo Luminescent Cell Viability Assay; type: functional, cell-based; conditions: MDA-MB-415, 72 h; how it was run: as §2
[1] = target: Ribosomal protein S6 kinase alpha-1 (Homo sapiens, UniProt Q15418); assay: Inhibition of human RSK1 in presence of ATP relative to control; conditions: concentration not given here
Ribosomal protein S6 kinase alpha-1, sequence (Q15418 whole entry): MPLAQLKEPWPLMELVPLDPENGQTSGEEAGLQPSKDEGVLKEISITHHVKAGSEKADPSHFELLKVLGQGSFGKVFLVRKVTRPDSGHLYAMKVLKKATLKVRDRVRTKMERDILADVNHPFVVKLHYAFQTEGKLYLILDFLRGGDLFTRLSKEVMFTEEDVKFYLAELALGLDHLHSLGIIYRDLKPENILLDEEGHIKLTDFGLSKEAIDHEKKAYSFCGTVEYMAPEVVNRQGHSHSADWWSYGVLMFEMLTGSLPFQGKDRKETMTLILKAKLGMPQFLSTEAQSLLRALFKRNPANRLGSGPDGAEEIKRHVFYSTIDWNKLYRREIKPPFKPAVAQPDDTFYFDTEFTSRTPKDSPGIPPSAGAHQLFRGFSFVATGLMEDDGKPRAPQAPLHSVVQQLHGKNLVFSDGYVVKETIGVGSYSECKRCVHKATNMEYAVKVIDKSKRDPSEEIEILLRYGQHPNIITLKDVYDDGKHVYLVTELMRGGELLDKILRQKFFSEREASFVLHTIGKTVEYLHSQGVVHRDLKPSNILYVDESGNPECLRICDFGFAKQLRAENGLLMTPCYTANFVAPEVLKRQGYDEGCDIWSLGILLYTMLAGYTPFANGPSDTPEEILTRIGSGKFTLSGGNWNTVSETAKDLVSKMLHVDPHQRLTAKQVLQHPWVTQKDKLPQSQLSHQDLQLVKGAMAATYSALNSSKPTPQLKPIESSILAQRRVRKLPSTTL

[2] = target: Protein kinase C theta type (Homo sapiens, UniProt Q04759); assay: Inhibition of human PKCtheta in presence of ATP relative to control; conditions: concentration not given here
Protein kinase C theta type, sequence (Q04759 whole entry, looked up): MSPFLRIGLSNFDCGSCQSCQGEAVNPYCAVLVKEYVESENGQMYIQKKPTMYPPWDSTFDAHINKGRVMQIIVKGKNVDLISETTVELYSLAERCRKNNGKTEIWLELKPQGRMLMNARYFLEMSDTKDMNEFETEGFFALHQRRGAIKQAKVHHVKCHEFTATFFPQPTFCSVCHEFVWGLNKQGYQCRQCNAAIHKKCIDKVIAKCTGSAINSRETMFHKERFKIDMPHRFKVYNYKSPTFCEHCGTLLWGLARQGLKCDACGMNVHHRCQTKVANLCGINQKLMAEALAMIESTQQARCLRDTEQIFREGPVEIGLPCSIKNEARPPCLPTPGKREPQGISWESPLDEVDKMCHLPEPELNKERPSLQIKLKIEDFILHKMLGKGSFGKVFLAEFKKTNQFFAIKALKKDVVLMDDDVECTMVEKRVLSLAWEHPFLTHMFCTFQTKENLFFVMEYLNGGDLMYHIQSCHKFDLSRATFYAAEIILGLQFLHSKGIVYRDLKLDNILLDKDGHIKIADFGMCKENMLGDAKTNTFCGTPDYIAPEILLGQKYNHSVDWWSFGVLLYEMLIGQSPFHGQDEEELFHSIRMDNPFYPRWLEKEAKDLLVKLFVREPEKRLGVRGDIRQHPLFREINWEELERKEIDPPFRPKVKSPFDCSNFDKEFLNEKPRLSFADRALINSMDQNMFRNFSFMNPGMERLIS

[3] = target: Serine/threonine-protein kinase D2 (Homo sapiens) (UniProt Q9BZL6); assay: Inhibition of human PKD2 (PRKD2) in presence of ATP relative to control; conditions: concentration not given here
Serine/threonine-protein kinase D2 (Homo sapiens), sequence (Q9BZL6 whole entry): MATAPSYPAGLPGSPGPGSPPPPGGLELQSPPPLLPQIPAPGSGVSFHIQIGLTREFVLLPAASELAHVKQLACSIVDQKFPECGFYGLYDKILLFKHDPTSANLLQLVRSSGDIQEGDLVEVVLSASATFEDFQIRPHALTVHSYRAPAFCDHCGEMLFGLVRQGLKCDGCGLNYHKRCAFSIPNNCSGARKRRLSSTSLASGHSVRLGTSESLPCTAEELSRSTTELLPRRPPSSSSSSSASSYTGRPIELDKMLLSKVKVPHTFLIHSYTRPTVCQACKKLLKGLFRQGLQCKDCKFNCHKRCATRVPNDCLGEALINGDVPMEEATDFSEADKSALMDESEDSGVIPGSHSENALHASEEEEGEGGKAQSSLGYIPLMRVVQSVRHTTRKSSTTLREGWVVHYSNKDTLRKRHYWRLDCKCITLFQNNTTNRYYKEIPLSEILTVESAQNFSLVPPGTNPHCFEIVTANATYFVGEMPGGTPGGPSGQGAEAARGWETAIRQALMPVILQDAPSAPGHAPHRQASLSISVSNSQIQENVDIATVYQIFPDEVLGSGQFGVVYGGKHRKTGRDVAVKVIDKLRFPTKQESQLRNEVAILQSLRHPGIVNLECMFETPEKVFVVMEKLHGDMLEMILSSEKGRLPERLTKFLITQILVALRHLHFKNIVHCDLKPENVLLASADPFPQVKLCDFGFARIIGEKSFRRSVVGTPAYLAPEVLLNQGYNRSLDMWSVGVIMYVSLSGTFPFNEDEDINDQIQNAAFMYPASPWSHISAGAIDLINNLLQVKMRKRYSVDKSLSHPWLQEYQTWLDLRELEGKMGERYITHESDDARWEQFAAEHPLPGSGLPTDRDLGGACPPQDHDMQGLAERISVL

[4] = target: Serine/threonine-protein kinase D1 (Homo sapiens) (UniProt Q15139); assay: Inhibition of human PKCmu in presence of ATP relative to control; conditions: concentration not given here
Serine/threonine-protein kinase D1 (Homo sapiens), sequence (Q15139 whole entry): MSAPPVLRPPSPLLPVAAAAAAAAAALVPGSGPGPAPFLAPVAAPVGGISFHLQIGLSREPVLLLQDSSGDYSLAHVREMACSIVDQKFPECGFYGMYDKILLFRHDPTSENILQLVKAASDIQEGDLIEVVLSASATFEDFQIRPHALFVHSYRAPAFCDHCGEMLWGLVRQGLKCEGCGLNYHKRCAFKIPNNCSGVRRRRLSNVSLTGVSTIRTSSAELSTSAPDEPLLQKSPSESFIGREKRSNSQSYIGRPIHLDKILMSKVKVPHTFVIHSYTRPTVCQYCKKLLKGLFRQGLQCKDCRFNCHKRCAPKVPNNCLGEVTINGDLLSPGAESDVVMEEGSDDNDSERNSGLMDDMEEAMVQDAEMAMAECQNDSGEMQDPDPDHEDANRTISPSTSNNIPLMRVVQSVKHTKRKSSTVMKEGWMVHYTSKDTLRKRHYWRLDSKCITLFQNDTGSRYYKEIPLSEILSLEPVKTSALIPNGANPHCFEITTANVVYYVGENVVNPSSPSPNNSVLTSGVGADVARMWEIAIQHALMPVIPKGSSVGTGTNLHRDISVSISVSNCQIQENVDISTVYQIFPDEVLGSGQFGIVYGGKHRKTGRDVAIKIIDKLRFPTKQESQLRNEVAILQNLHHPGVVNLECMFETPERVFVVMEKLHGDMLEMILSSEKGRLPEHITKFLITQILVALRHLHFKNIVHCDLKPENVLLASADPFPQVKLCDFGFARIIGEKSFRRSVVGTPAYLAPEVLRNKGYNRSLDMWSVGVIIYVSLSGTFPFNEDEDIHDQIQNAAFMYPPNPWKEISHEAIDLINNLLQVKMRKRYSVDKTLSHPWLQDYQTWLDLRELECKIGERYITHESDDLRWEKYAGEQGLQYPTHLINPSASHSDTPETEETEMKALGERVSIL

[5] = target: T1, Serine/threonine-protein kinase Chk2 (Homo sapiens, UniProt O96017); assay: Inhibition of human CHK2 assessed as inhibition constant in presence of ATP
T1 sequence (O96017 whole entry): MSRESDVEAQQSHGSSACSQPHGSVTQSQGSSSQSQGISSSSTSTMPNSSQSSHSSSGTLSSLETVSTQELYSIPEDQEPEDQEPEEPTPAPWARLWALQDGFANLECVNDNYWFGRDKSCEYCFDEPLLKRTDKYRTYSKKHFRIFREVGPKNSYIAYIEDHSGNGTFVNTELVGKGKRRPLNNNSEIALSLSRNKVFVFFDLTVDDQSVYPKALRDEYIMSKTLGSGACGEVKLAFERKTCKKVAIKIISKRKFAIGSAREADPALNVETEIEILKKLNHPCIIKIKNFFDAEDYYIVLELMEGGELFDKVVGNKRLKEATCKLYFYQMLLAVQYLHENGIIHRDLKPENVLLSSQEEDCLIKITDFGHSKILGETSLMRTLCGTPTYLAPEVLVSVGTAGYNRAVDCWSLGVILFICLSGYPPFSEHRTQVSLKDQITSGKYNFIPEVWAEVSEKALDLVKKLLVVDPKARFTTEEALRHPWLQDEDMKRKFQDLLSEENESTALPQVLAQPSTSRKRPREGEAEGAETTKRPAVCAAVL

[6] = target: T1, Serine/threonine-protein kinase Chk2; assay: Inhibition of human CHK2 in presence of ATP
[7] = target: T2, Receptor-type tyrosine-protein kinase FLT3 (Homo sapiens, UniProt P36888); assay: Inhibition of human FLT3 in presence of ATP
T2 sequence (P36888 whole entry): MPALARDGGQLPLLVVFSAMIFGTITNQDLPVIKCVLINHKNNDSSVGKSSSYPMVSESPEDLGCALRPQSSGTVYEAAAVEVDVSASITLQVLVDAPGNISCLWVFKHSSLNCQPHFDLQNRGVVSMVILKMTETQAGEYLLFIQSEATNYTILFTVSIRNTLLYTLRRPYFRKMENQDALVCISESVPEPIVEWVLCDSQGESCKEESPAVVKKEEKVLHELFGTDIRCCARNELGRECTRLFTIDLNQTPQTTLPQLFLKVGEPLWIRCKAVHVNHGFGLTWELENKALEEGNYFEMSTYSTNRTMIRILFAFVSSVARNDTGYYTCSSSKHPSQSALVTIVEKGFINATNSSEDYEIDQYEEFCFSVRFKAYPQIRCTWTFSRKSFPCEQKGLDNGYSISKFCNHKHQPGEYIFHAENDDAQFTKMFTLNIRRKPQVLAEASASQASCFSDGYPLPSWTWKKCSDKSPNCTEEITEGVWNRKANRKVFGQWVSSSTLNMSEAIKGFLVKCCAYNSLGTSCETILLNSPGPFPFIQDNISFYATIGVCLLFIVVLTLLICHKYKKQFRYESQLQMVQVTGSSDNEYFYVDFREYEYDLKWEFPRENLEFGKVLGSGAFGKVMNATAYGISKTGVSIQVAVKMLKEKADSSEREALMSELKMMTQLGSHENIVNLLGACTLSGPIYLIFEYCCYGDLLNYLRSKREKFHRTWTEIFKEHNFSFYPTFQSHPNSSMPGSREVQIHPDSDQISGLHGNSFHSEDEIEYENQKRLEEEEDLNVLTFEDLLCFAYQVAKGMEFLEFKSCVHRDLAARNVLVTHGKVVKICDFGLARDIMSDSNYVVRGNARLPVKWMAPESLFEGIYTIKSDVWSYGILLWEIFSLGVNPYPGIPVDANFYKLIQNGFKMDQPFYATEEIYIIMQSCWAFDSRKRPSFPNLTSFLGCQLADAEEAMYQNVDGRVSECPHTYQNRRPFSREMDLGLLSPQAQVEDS

[8] = target: Ribosomal protein S6 kinase alpha-3 (Homo sapiens, UniProt P51812); assay: Inhibition of human RSK2 in presence of ATP by cellular assay
Ribosomal protein S6 kinase alpha-3, sequence (P51812 whole entry): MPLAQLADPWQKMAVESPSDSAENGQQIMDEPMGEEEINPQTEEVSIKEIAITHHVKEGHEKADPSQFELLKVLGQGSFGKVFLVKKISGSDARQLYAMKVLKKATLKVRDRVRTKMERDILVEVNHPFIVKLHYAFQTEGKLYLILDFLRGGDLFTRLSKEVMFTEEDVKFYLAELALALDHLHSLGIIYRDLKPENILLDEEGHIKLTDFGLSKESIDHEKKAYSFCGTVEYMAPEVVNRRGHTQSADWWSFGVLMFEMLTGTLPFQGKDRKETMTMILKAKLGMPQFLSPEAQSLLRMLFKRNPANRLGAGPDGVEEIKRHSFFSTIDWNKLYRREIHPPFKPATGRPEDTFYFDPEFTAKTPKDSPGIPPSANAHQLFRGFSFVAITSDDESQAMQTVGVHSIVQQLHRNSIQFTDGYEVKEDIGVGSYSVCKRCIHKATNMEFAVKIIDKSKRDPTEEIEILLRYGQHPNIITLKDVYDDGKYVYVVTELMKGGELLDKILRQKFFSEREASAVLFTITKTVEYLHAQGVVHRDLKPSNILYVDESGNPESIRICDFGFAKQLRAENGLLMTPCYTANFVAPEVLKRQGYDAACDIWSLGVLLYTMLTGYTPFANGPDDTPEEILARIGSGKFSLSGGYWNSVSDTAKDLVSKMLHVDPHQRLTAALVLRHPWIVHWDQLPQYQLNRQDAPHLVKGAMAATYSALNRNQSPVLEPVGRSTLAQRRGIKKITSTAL

[9] = target: T1, Serine/threonine-protein kinase Chk2; assay: Inhibition of human CHK2 in presence of ATP by cellular assay
[10] = Inhibition of YFP/YFP variant coding sequence fused PAK4/cofilin (unknown origin) expressed in HEK293 cells incubated for 8 to 24 hrs by fluorescence based analysis; type: cell-based, Homo sapiens
[11] = Drug concentration in nude mouse plasma xenografted with human HCT-116 cells at 3.3 mg/kg administered via pump for 9 days by LC-MS/MS analysis; type: ADME, organism-based; conditions: time 9 day
[12] = Drug concentration in nude mouse plasma xenografted with human HCT-116 cells at 0.12 mg/kg administered via pump for 9 days by LC-MS/MS analysis; type: ADME, organism-based; conditions: time 9 day
HCT-116 [13] = assay: Antitumor activity against human HCT-116 cells xenografted in nude mouse assessed as reduction in Ki67 at 15 to 25 mg/kg administered orally twice daily by immunohistochemical analysis; type: functional, organism-based; conditions: dose 15-25 mg/kg, route po, time 3-6 day, TDE = time-dependent effect
HCT-116 [14] = assay: Antitumor activity against human HCT-116 cells xenografted in nude mouse assessed as reduction in STAT6 phosphorylation at Y641 residue at 15 to 150 mg/kg/day administered via pump for 18 hrs by Reverse-Phase protein array analysis; type: functional, organism-based; conditions: dose 15-150 mg/kg/day

## Cc1nc(Nc2n[nH]c3c2CN(C(=O)N[C@H](CN(C)C)c2ccccc2)C3(C)C)c2sccc2n1 [PF-03758309]
SW-403
  IC50: 2.2 nM
NCI-H716
  IC50: 11 nM
NCI-H520
  IC50: 5.6 nM
Panc 04.03
  IC50: 347 nM
NCI-H1299
  IC50: 7 nM
NCI-H1666
  IC50: 6.25 nM
HCC1954
  IC50: 0.33 nM
HCC38
  IC50: 0.52 nM
MDA-MB-415
  IC50: 36 nM
[1]
  inhibition: 101%
[2]
  inhibition: 98%
[3]
  inhibition: 96%
[4]
  inhibition: 96%
[5]
  Ki: 3 nM
[6]
  IC50: 13 nM
[7]
  IC50: 96 nM
[8]
  IC50: 171 nM
[9]
  IC50: 302 nM
[10]
  IC50: 10.4 nM
[11]
  concentration at 216 h: 37 ng/mL
[12]
  concentration at 216 h: 0.56 ng/mL
HCT-116 [13]
  Activity: Tde
HCT-116 [14]
  Activity: Active
